ChEMBL document CHEMBL1926557 (Bioorg Med Chem, 2012)

Experiments:
[1] = Antineuroinflammatory activity in LPS-stimulated rat microglia cells assessed as inhibition of PMA-stimulated superoxide anion release preincubated for 15 mins measured 70 mins after PMA challenge; format: functional
In short: (§1)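 Rat neonatal microglia (2 × 10^5 cells/well) primed with E. coli LPS 0.3 ng/mL for 17 h in DMEM + 10% FBS + penicillin/streptomycin at 35.9 °C, 5% CO2. Cells washed with warm HBSS, pre-exposed to compound (0.01–10 µM) or DMSO vehicle, then triggered with PMA 1 µM. Superoxide measured as superoxide dismutase-inhibitable reduction of ferricytochrome c. Triplicate wells, 2–4 experiments. IC50 derived.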

[2] = Antineuroinflammatory activity in LPS-stimulated rat microglia cells assessed as inhibition of PMA-stimulated TXB2 release preincubated for 15 mins measured 70 mins after PMA challenge; format: functional
In short: as §1, with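 “TXB2 in supernatant quantified by EIA.” for “Superoxide measured as superoxide dismutase-inhibitable reduction of ferricytochrome c.”, “wells, 1 mL final volume,” for “wells,”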

[3] = Cytotoxicity against rat microglia cells after 90 mins by LDH release assay; format: cell-based; conditions: 1.5 h
In short: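 Short-term viability of PMA (1 µM)-stimulated rat microglia measured by LDH release, given as percent of total LDH. Total LDH is released LDH plus the intracellular LDH from cells lysed with 0.1% Triton X-100. LDH50 is the concentration causing release of 50% of total LDH. Data from 3–4 experiments.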

[4] = Cytotoxicity against rat microglia cells assessed as cell viability after 18 hrs by WST-1 assay; format: cell-based
In short: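 Rat neonatal microglia (10,000 cells/well) plated in LPS-free wells in FBS-free DMEM with penicillin/streptomycin. Compound (0.1–10 µM final) or DMSO vehicle added for 18 h at 36 °C, 5% CO2. WST-1 then added for 2 h, and formazan read at 450 nm against a 620 nm reference. Treated wells compared with vehicle, significance at p < 0.05.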

| Compound | IC50 [1] [µM] | IC50 ([2]; read-out: IC50) [µM] | IC50 [3] [µM] | Activity [4] | IC50 ([2]; read-out: IC50(app)) [µM] |
| --- | --- | --- | --- | --- | --- |
| [C-]#[N+]C(C)(C)C[C@@H]1C[C@H](C)[C@H]2CC[C@](C)([N+]#[C-])[C@@H]3CCC(=C)[C@@H]1[C@H]23 | > 10 | 0.2 | > 10 | Non-toxic | – |
| [C-]#[N+][C@@]1(C)CC[C@H]2[C@H]3[C@@H](C(=C)CC[C@H]31)[C@H](CC(=C)C)C[C@@H]2C | > 10 | 1.72 | > 10 | Non-toxic | – |
| [C-]#[N+]C(C)(C)C[C@@H]1C[C@H](C)[C@H]2CC[C@H](C)[C@@]3([N+]#[C-])CCC(=O)[C@@H]1[C@H]23 | > 10 | 1.43 | > 10 | Non-toxic | – |
| C=C1CC[C@@]2(NC=O)[C@H]3[C@H](CC[C@@H]2C)[C@@H](C)C[C@@H](CC(C)(C)NC=O)[C@H]13 | > 10 | 3.14 | > 10 | Non-toxic | – |
| [C-]#[N+][C@@]12CCC(=C)[C@H]3[C@H](CC(C)(C)NC=O)C[C@H](C)[C@@H](CC[C@@H]1C)[C@@H]32 | > 10 | 1.48 | > 10 | Non-toxic | – |
| CC(=O)Oc1ccccc1C(=O)O [ASPIRIN] | – | 3.12 | – | – | – |
| [C-]#[N+]C(C)(C)C[C@@H]1C[C@H](C)[C@H]2CC[C@H](C)[C@@]3([N+]#[C-])CCC(=C)[C@@H]1[C@H]23 [DIISOCYANOAMPHILECTENE] | > 10 | 0.23 | > 10 | Non-toxic | – |
| CC(C(=O)O)c1ccc(-c2ccccc2)c(F)c1 (stereo not given) [FLURBIPROFEN] | – | – | – | – | 0.1 |
| [C-]#[N+][C@@]12CCC(=C)[C@H]3[C@H](CC(C)(C)NC(=O)CN4CCC4=O)C[C@H](C)[C@@H](CC[C@@H]1C)[C@@H]32 [MONAMPHILECTINE A] | > 10 | 4.69 | > 10 | Non-toxic | – |
